Data reported in the EternaBench riboswitch data.

System: MS2 coat protein
Assay: apparent Kd, MS2 coat protein; higher = weaker binding; RNA-MaP array; FMN 200 µM where present
Procedure, shortened: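 Each design was made on Illumina sequencing-chip clusters by stalled E. coli RNA polymerase and titrated with SNAP-549-labelled MS2 coat protein from 0.7 or 1.5 nM, doubling to 3 µM, in the absence and then the presence of constant ligand. The buffer was 100 mM Tris-HCl pH 7.5, 80 mM KCl, 4 mM MgCl2, BSA, DTT, yeast tRNA and Tween-20. The apparent Kd is the median of filtered per-cluster fits of binding curves, with green signal normalised to red-channel RNA signal and control-cluster median Fmax.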

[1] = designed as: OFF switch for flavin mononucleotide, no ligand
[2] = ligand present: flavin mononucleotide, designed as: OFF switch for flavin mononucleotide
[3] = designed as: ON switch for flavin mononucleotide, no ligand
[4] = ligand present: flavin mononucleotide, designed as: ON switch for flavin mononucleotide

Row | Sequence | apparent Kd [1] [nM] | apparent Kd [2] [nM] | apparent Kd [3] [nM] | apparent Kd [4] [nM]
1 | GUAAUGUGAGGAUAUGGUAAAGAUAAGAUGAUGAAAGAACUCCAGAAGGCACAUGAGGAUCACCCAUGUAGAUG | 26.7 | 107 | – | –
2 | CGUUGUUCCGCAGGAUAUGCAUUGGAUUACAAUGCAGAAGGGCGAUAACAUGAGGAUCACCCAUGUGUGGACAAUAAGGAAGAG | – | – | 811 | 62.1
3 | UCAGGCUUCGAGAAGGACAUGAGGAUCACCCAUGUUAAUAUGUAGCAGCCGUGAGGCUGCAUCAUGUAGGAUAUCGGAGUCUGC | 7.02 | 18.7 | – | –
4 | CUGGGAUCAGUAGGAUAUGCCGGACAUGAGGAUCACCCAUGUAAGGCGUGCUUCCCUCGCGUGCGGCAGAAGGGCUGCAUCACA | 32.7 | 35.4 | – | –
5 | GGACGUCACAUUAACAUGAGGAUCACCCAUGUCAAAAGACAUGAGGAUAUGGAUCCGAAAAGGAUCCAGAAGGCAUGGACGUCC | – | – | 555 | 36.6
6 | CUUAGACAUGAGGAUCACCCAUGUGAGGAUAUGAUGCGAUCGUGCUGACAUGAUCGCAUCAGAAGGCACAUAUG | 145 | 322 | – | –
7 | UAAAUACAUGAGGAUCACCCAUGUCAGGAUAUAUUACGCCCGCCAAGCGAGCGCGUCUAUAGAAGGGACGGUGA | 33.3 | 33.2 | – | –
8 | UCAUACGGUGAGGAUAUCUCCGUUAAAGUAUGUAGAGAAGGCGCUACAUGAGGAUCACCCAUGUUUGUGGGCAG | 392 | 278 | – | –
9 | CCAGCGCGUGUGAGGAUAUGCUGGUCCUUGGAUCAGCAGAAGGCACAUGAGGAUCACCCAUGUGAGUGCGUUGG | 15.7 | 47.2 | – | –
10 | AAAAUCUAUUGAGGAUAUCGUUCUUAAAGAGAAUGAGAAGGCAAACAAUCAUGAGGACAUGAGGAUCACCCAUGUUGUGACCAU | – | – | 19.9 | 10.3
11 | AACGGAAUGUAGAAGGGUGACAUGAGGAUCACCCAUGUUCACAUGCGUAUUAAAGUAUGUGAACCACAGGAUAUACUGUCCGUG | – | – | 56.8 | 130
12 | CCUCAACAGUAGGAUAUCAUCAAACUAUUGUGAUGAGAAGGACUGACAUGAGGAUCACCCAUGUUGACGUGAUA | 63.4 | 51.7 | – | –
13 | UUACUCAUGUAAGGAUAUGCAGCCGUUUCGGCUGCAGAAGGUACUAUAAUACAUGAGGAUCACCCAUGUCUUUUUAAUUUGUAC | – | – | 35.7 | 23.1
14 | GCCAUCGCAUGAGGAUAUGGUCUGCUUUGCAGACCAGAAGGCAUGUCAUAAGACAUGAGGAUCACCCAUGUAGUUAAGAUGGCA | – | – | 800 | 43.9
15 | GCGUUCUUGUAGAAGGUACAAGAAAACUAUUAUUAACACAUGAAACAUGAGGAUCACCCAUGUAGUAAGGAUAUACAUGAACGC | – | – | 10.1 | 7.18
16 | UUUUAAUAAGAGAAGGAGCACUUCAUGAGGAUCACCCAUGUGUUAGUAGUUAGGAUAUUUAAUAACAUGAGGAUCACCCAUGUC | – | – | 159 | 123
17 | UAGGGAGGAGGGAGGGAGACAUGAGGAUCACCCAUGUAAAGUCAGGAUAUUCUCAUAUUAUAUUAGGAGAAGGGAUACAUAUCU | 47.5 | 13.8 | – | –
18 | UUUACAUGAGGAUCACCCAUGUAUAGAACGGUUAAUUAAAGUGAGGAUAUACAUAAUUUUAUAUUGUAGAAGGCACUGGGUACA | – | – | 14.3 | 17.5
19 | GGUCGUCAAGUCAGGAUAUCGUUUAGUCGGUGUAACGAGAAGGGACAUGAGGAUCACCCAUGUCGUCUCAUCAG | 18.8 | 25.8 | – | –

Row | Sequence | apparent Kd [1] [nM] | apparent Kd [2] [nM] | apparent Kd [3] [nM] | apparent Kd [4] [nM]
20 | GGAGCACACAUUAACAUGAGGAUCACCCAUGUCAAAAGACAUGAGGAUAUGGAUCCGAAAAGGAUCCAGAAGGCAUUGUGCUCC | – | – | 372 | 28.2
21 | AUACUAAAUGAAGGAUAUCUAAGCAUACACCUGAGAGAAGGUCAUUUUUACAUGAGGAUCACCCAUGUUGUGGUUAAUGGGUUA | 290 | 374 | – | –
22 | GUAACAUGAGGAUCACCCAUGUAUAGAACGCUUAAUAGAUCUGAGGAUAUACUAGAAUUUACGUAGUAGAAGGCAGUGGGUACA | – | – | 35.9 | 26.9
23 | AAAAAGUGAGGAUAUCGAAAAAAAAAAAAAAAAAAAAAAAACGAGAAGGCACAUGAGGAUCACCCAUGUAAAAA | 35.8 | 44.9 | – | –
24 | AUAUUACGAGGAUAUCGUUUUUAUCACAUGAGGAUCACCCAUGUAAUUUAUGUUUCGUUUCGAGAAGGCGUAAGUU | 19.8 | 22 | – | –
25 | CAGAAGUCAGGAUAUCCAUGGCGGCACUUGCGUGGUGGCGUGGAGAAGGGACAUGAGGAUCACCCAUGUAAAGA | 59.1 | 48.2 | – | –
26 | AAAACAUGAGGAUCACCCAUGUAAAGAUCGGAAAGUUAGAGUGAGGAUAUACAAAAUUUUAUAUAGUAGAAGGCACUGGGUACA | – | – | 34.6 | 33.5
27 | CUUAUGUGAGGAUAUCAGUAGUAAUACAAUAGUAUUACUACUGAGAAGGCACAUGAGGAUCACCCAUGUUCUUC | 134 | 36.9 | – | –
28 | GCCAGUUGAGGAUAUGCAGGUGGGUGCCCUGAUCCUCUGUUACAUGAGGAUCACCCAUGUAGAAGGCAAUGUCA | 92.4 | 123 | – | –
29 | UAACAUGUCCGAGGAUAUCUGGAAACAUUUUCAAGAGAAGGCGGACAUGAGGAUCACCCAUGUCUCUCCUCAUCAAAUCCAAGU | 8.9 | 42.3 | – | –
30 | CGUAACUGCAUAGGAUAUUGAUACAUGAGGAUCACCCAUGUUUUUCGGAUUAGAUAUAUACUUAGCAAGAAGGAUGGAGUUACG | – | – | 9.58 | 6.57
31 | UAGAAUCGAGGAUAUACAUGAGGAUCACCCAUGUGUUGCCGCAUGAUGUGAUCGUCAGGUAGAAGGCGAUUAUA | 25.4 | 18.7 | – | –
32 | GGUGCUAUGUAGAAGGCAGAUCUGAUUCAGAUCUGAGGAUAUACAUGAGGAUCACCCAUGUUAUGCACCAGCACGAGAGUGCAA | 7.12 | 12.8 | – | –
33 | UGUUUUGUACAUGAGGAUCACCCAUGUUAAUAUGUGGUAGUCAGAAGGCAUUGUUUGAGAUAUUAUGAGGAUAUGAUUAGUCUG | – | – | – | 43.9
34 | UUGUUGUAUGUAGGAUAUGCGUGUUAUUAUUAUGCAGAAGGACAUGAGGAUCACCCAUGUAUAUUAUUAUUAUAUGUUAUAUAU | 25 | 23.9 | – | –
35 | GGAGAUUACUCAGGAUAUCGCUAGACCUACAUGAGGAUCACCCAUGUGGGUGACGCGGUGGGCUACGAGAAGGGAGAAGUGCCC | 8.9 | 8.53 | – | –
36 | AUCGUUGACUGGACGAGAAUAGGGCAGGAUAUACAUGAGGAUCACCCAUGUGAAGCACGAAAGAGGUAGAAGGGCCCACGUCAU | – | 20.5 | – | –
37 | AAGGUGUAAGGAUAUGCUGCUCGUCACUUGCGUGAUGAGUAGCAGAAGGUACAUGAGGAUCACCCAUGUAAAAA | 27.9 | 34.6 | – | –
